Most compounds without a hit are left out; they make up all but 2.1% or so of the library.
Phagocyt inh = inhibitors of macrophage phagocytosis, primary screen, imaging, J774A.1 cells, IgG beads | J774A.1 macrophage IgG-bead phagocytosis | inhibition, % at 5 µM | 0.07% of 110,000 active;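 active = inhibition above the mean of the plate negative controls plus 5 SD, cut at about 13% in these data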;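 note: phagocytic index as fraction of beads internalized from green versus red external bead signal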
MRP reversal = reversal of MRP1-mediated doxorubicin resistance, primary screen, H69AR cells, doxorubicin co-treatment; H69AR cells + 2 uM doxorubicin, CellTiter-Glo, 72 h; 0.04% of 85,000 active; differential viability (reversal), % at 10 µM; AID 602, 2007;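 active = viability drop by adding the cancer drug above about 55%, with treated viability meeting a 40% cutoff, limit read from the data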;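 note: larger differential means the compound sensitizes cells more to doxorubicin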
Yeast lifespan up = compounds extending yeast replicative lifespan, primary screen, S. cerevisiae, OD615 | inhibition of the nicotinamide effect, % at 10 µM | 0.68% of 130,000 active | S. cerevisiae growth with nicotinamide; deaD strain in restrictive glucose medium | AID 775, 2007;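 active = inhibition above a set limit, placed 3 SD over the median of all compounds, cut at about 26% in these data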
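Test system: DeaD-strain S. cerevisiae / Buffer or medium: restrictive glucose medium / Also added: nicotinamide 1.5 mM / Doses: one concentration, 10 µM, DMSO 0.25% / Schedule: 48 h at 30 °C / Signal: OD615 measurement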
SDO1 yeast rescue = growth rescue of sdo1-depleted yeast, primary screen, S. cerevisiae, bone marrow failure model. S. cerevisiae sdo1-depleted JHY4D growth rescue, OD600 30 h; stronger effect = higher value; pdr5 snq2 efflux-pump mutant strain. z-score at 10 µM. 0.21% of 140,000 active;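 active = z-score above 3 at both the 24 hr and the 30 hr optical density reads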
MRP-1 activ = H69AR viability gain despite doxorubicin, primary screen, MRP-1 activator project, H69AR cells, CellTiter-Glo; viability rescue; viability increase, % at 10 µM; 0.61% of 140,000 active; AID 799, 2007;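 active = viability gain under doxorubicin at or above a set limit, the compound median plus 3 SD, cut at about 4.7% in these data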;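 note: MRP-1 overexpressing cells given doxorubicin 25 µM after compound pretreatment; 18-22 h compound pretreatment then 72 h with doxorubicin before readout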
BB579 growth dn = growth inhibitors of yeast BB579 in restrictive medium, primary screen, yeast lifespan-shortening project, S. cerevisiae. AID 804, 2007. OD615, 48 h. 0.51% of 140,000 active. inhibition, % at 10 µM;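 active = inhibition above a set limit, 3 SD over the mean compound inhibition, cut at about 44% in these data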
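System: Saccharomyces cerevisiae DeaD strain BB579, replicative lifespan model yeast. Buffer or medium: restrictive glucose-based CSMM-D medium. Doses: one dose, 10 µM compound with 0.25% DMSO. Timing: 4 h preincubation and 48 h exposure at 30 °C. Detection: turbidity as optical density at 615 nm. Benchmarks: amphotericin B 10 µg/mL, positive.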
Numbers stand for hits; . = inactive; / = no result shown.

SMILES | Phagocyt inh | MRP reversal | Yeast lifespan up | SDO1 yeast rescue | MRP-1 activ | BB579 growth dn
C/C(O)=c1/ccc2cccc3nc(C)nc1c23 | . | . | . | . | . | 69
O=C(OCn1ncc(Cl)c(Cl)c1=O)c1ccc(F)cc1 | / | / | . | . | . | 45
CCOC(=O)/C(=N\Nc1ccccc1Cl)N1CCN(C)CC1 | . | / | . | . | . | .
CCCCN=C(NNc1ccc(Br)cc1)C(=O)OCC | . | / | . | . | . | 97
CC(C)[C@H](NC(=O)OCc1ccccc1)C(=O)OCC(=O)Nc1c(F)cccc1F | . | / | . | . | . | .
CCOC(=O)CN(C(=O)CSc1nnc(-c2ccc(OC)c(OC)c2)o1)c1ccccc1 | . | . | . | . | . | .
CCOC(=O)C(C(=O)Nc1nc2ccccc2s1)C1CCCCC1 (configuration not stated) | / | . | . | . | 7.1 | .
Cc1ccc(N2C(=O)/C(=C\c3ccc(C(C)C)cc3)N=C2SC2CCOC2=O)cc1 (configuration not stated) | . | / | . | . | . | .
CC(C)COP(=O)(OCC(C)C)C(O)c1ccc(F)cc1 (configuration not stated) | . | / | . | . | . | .
CCc1nnc(NC(=O)c2ccc(-c3ccc(Cl)cc3)o2)s1 | . | . | . | . | 7.2 | .
CC(=O)C1=C(O)CC(c2ccccc2)CC1=NCCc1c(C)[nH]c2ccc(C)cc12 (configuration not stated) | / | / | . | . | . | .
Cc1cc(C)c(S(=O)(=O)c2ccccc2)c(OC(=O)c2c(Cl)cccc2Cl)n1 | . | . | . | . | . | .
O=C(NCc1ccccc1)c1ccccc1CO | . | / | . | . | . | .
CCOc1ccc(NCc2nc3ccccc3n2CCOc2ccccc2)cc1 | / | / | 42 | . | . | 48
CCCCCc1nnc(NC(=O)C(=O)OCC)s1 | / | . | 39 | . | . | .
N#CSCC(=O)c1cccc2ccccc12 | . | / | . | . | . | 84
COc1ccc(OCCn2nnc(-c3ccc(Cl)cc3)n2)cc1 | . | / | . | . | . | .
CCc1ccc(NC(=O)CCc2nc3cccnc3n2Cc2ccc(OC)cc2)cc1 | / | . | . | . | . | .
O=C(c1ccccc1)c1nc2ccccc2[nH]c1=O | . | . | 76 | . | . | .
Cc1c(NC(=O)CSc2nnc(C(C)Oc3ccc(Cl)cc3)n2-c2ccccc2)c(=O)n(-c2ccccc2)n1C (configuration not stated) | / | / | . | . | . | .
O=[N+]([O-])c1cc(-c2nnc(Nc3ccccc3)c3ccccc23)ccc1N1CCOCC1 | / | / | . | . | . | .
O=C(N/N=C/c1cn(-c2ccccc2)nc1-c1cc2ccccc2o1)c1ccccc1Br | . | / | . | . | . | .
CCCc1nnc(SCC(=O)N2CCCCC2)n1CC1CCCO1 (configuration not stated) | / | . | . | . | . | .
O=C(c1cccc(C(=O)N2CCN(c3ccccc3F)CC2)n1)N1CCN(c2ccccc2F)CC1 | . | . | . | . | . | .
CCOC(=O)C(=O)Nc1nnc(SCc2ccc(F)cc2)s1 | . | / | 35 | . | . | .
SMILES | Phagocyt inh | MRP reversal | Yeast lifespan up | SDO1 yeast rescue | MRP-1 activ | BB579 growth dn
CCOC(=O)c1sc2nc(C)c3c(c2c1N)CC(C)(C)OC3 | . | . | . | . | . | .
Cc1nnc(SCCC#N)n(CCC#N)c1=O | . | . | . | . | . | .
CCOc1ccc(N2Cc3ncccc3C2=O)cc1 | / | / | . | . | . | .
COc1ccc2c(c1)C1NC(=S)N[C@@](C)(O2)C1C(=O)Nc1ccccc1 (some centres not stated) | . | / | . | . | . | .
Cc1nc2cc(-n3ccc(=O)cc3)ccc2n1-c1ccccc1 | . | . | . | . | . | .
CCN(CCCNC(=O)CCn1c(=O)[nH]c2ccccc2c1=O)c1ccccc1 | . | . | . | . | . | .
O=C(CCS(=O)(=O)c1cccc2nsnc12)NC1CCCCCC1 | / | . | . | . | . | .
CCc1ccc(N=CC23c4ccccc4C(c4ccccc42)C2C(=O)N(c4ccc(OC)cc4)C(=O)C23)cc1 (configuration not stated) | / | / | 28.6 | . | . | .
C=CCn1c(=O)c2c(C)c(C)sc2n2c(Nc3ccc(OC)cc3)nnc12 | . | . | . | . | 7.7 | .
CCC(C)OC(=O)C1C(c2ccccc2)C(C(=O)O)C1c1ccccc1 (configuration not stated) | . | . | 37 | . | . | .
CC(C)CCn1c(=O)c2ccccc2n2c(CN(C)Cc3ccccc3)nnc12 | . | 62 | . | . | . | .
Cc1ccc(C(=O)O)cc1N=Cc1cc(Br)cc(Br)c1O | . | / | . | . | . | 90
O=C1OC(c2ccccc2)=NC12CC2c1ccc(Cl)cc1 (configuration not stated) | . | / | 30 | . | . | .
CCOc1ccccc1/C=c1\sc2ncnn2c1=O | / | . | 49.1 | . | . | .
O=C(NCCc1ccc2c(c1)OCCO2)c1cc(F)cc(F)c1 | . | / | . | . | 4.7 | .
O=C(N/N=C/c1ccccn1)c1cc(-c2ccc3ccccc3c2)n[nH]1 | . | / | . | . | 7.5 | .
COc1cc(NC(=O)c2ccco2)c(OC)cc1NC(=O)Nc1ccccc1Cl | . | . | . | . | . | .
CCOC(=O)/C(=N\Nc1ccccc1Cl)N1CCN(Cc2ccccc2)CC1 | . | / | . | . | 5.1 | 59
Cc1cccc(C(=O)NNC(=O)c2ccc(-c3ccccc3)cc2)c1 | / | / | . | . | . | .
CC1(C)O[C@@H]2C[C@H]3[C@@H]4C[C@H](F)C5=CC(=O)CC[C@]5(C)[C@H]4[C@@H](O)C[C@]3(C)[C@]2(C(=O)CO)O1 | / | . | . | . | 5.2 | .
CC(O)(CS(=O)(=O)Cc1ccccc1)C(=O)Nc1ccc(C(F)(F)F)cc1 (configuration not stated) | . | / | . | . | 7.9 | .
COC(=O)c1ccc(NC(=O)C(=O)N2CCN(C(=S)Nc3cccc(OC)c3)CC2)cc1 | . | / | . | . | 6.2 | .
CC(C)NS(=O)(=O)c1ccc(NC(=O)C(C)Oc2ccc(C(=O)c3ccccc3)cc2)cc1 (configuration not stated) | . | / | . | . | . | .
Cc1cccc(NC(=O)c2ccc(N3CCCCC3)c([N+](=O)[O-])c2)n1 | . | / | . | . | . | .
COCCn1c(COc2ccc(OC)cc2)nc2ccccc21 | . | . | . | . | . | .
Oc1ccccc1-c1nc(/C=C/c2ccccc2)nn1-c1ccccc1 | . | / | . | . | . | .

Bioassay records from PubChem BioAssay.
